Consider 13 molecules from PubChem BioAssay.

A short description of assay [1]: hit retest on RPL19A-GFP reporter strain – cell-based, S. cerevisiae, flow cytometry, cherry picks, mother/daughter gates, confirmation (AID 2270;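 active means GFP response below 50% of the DMSO control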). The settings on record: 3 h, at 10 µM, stronger effect = lower value, 100 = same GFP as DMSO wells. For orientation: Flow cytometry measures light scatter and fluorescence of single cells or particles in a stream.
Assay [2] in a line: yeast TOR pathway reporter LAP4-GFP change – cell-based, cherry picks, flow cytometry, mother/daughter gates, confirmation (AID 2271;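 active means GFP response above 150% of the DMSO control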;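 further: ratio of sample to DMSO plate mean so 100% equals DMSO level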). The settings on record: S. cerevisiae LAP4-GFP strain, 3 h, at 10 µM, stronger effect = higher value, 100 means same as DMSO control. Summed up:
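System: GFP-fusion yeast strain | Input: Yeast cells seeded at OD600 of 0.2 | Technique: HT flow cytometry, GFP fluorescence channel | Read-out: % GFP response vs DMSO | Dosing: Single test-compound dose, 10 µM final | Controls: Positive rapamycin (400 ng/mL), negative DMSO | Times: 3 h treatment at 30 °C with rotation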

A short description of assay [3]: TOR pathway reporter MEP2-GFP, retest of hits – S. cerevisiae, flow cytometry GFP, cherry picks, confirmation (AID 2272;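 active means GFP response above 150% of the DMSO control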;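 further: ratio of well signal to plate DMSO mean so 100% equals DMSO level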). The note with it: S. cerevisiae MEP2-GFP strain, 3 h, at 10 µM, stronger effect = higher value.
Assay [4] is described as follows: yeast AGP1-GFP fluorescence change, single-dose – cell-based, flow cytometry, S. cerevisiae, cherry picks, confirmation (AID 2273).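 Further: median GFP channel fluorescence over the whole cell population gate.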 The settings on record: S. cerevisiae AGP1-GFP strain, 3 h, at 10 µM.
Assay [5] in a line: TOR pathway CIT2 reporter hit retest – S. cerevisiae, GFP fusion, cherry picks, mother/daughter gates, confirmation (AID 2274). The note with it: S. cerevisiae CIT2-GFP strain, flow cytometry, 3 h, at 10 µM, stronger effect = higher value.
Where [6] appears, read: measured here: daughter cell gate.
The mark [7] stands for this setting: measured here: mother cell gate.
The mark [8] stands for this setting: measured here: daughter cell gate response.
Setting [9] is: measured here: mother cell gate response.

Active and inactive are the calls of the source.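 How the source made its calls, unless noted: active means GFP response above 150% of the DMSO level; inconclusive means fewer than 70 events counted for a yeast strain; inactive means the rest.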

Regarding `C/C(=N\NC(=O)c1cccc(Cl)c1)c1cccc(NC(=O)C(C)C)c1`, the GFP response vs DMSO was 96.2% (inactive) in assay [1], 98.1% in assay [1] (setting [6]), 95.6% in assay [1] (setting [7]) and 103% (inactive) in assay [3]. Further, the values for the GFP response relative to DMSO in assay [2], in assay [2] (setting [8]) and in assay [2] (setting [9]) were 92.9% (inactive), 94.4% and 92.3%, respectively. Moreover, the GFP response, % of DMSO in assay [4] was 99.8% (inactive); in assay [5] it was 100% (inactive); in assay [5] (setting [6]), 99.3%; in assay [5] (setting [7]), 103%.
For `COc1ccc(OC)c(/C=C/C(=O)c2ccc(Cl)cc2)c1`, the GFP response vs DMSO in assay [1] is 92.2% (inactive); in assay [1] (setting [6]), 91.9%; in assay [1] (setting [7]), 92%; in assay [3], 96.2% (inactive). Further, the GFP response relative to DMSO in assay [2] is 104% (inactive); in assay [2] (setting [8]), 97.6%; in assay [2] (setting [9]), 105%. For the same molecule, the GFP response, % of DMSO in assay [4] was 98.5% (inactive); in assay [5] it was 101% (inactive); in assay [5] (setting [6]) it was 101%; in assay [5] (setting [7]) it was 101%.
`COc1ccc(N2CCN(C(=O)C3CCCN(S(=O)(=O)c4ccc(C)cc4)C3)CC2)cc1` (stereo not drawn): the GFP response vs DMSO was 95.2% (inactive) in assay [1], 97.4% in assay [1] (setting [6]), 93.4% in assay [1] (setting [7]) and 105% (inactive) in assay [3]. For the same molecule, the GFP response relative to DMSO in assay [2] is 103% (inactive); in assay [2] (setting [8]), 104%; in assay [2] (setting [9]) it was 104%. For the same molecule, the GFP response, % of DMSO in assay [4] was 97.3% (inactive); in assay [5], 103% (inactive); in assay [5] (setting [6]), 97.4%; in assay [5] (setting [7]) it was 105%.
As to `COc1ccc(NC2=C(Cl)C(=O)N(CCc3ccccc3)C2=O)c(OC)c1`, the GFP response vs DMSO in assay [1] was 98% (inactive); in assay [1] (setting [6]), 96.6%; in assay [1] (setting [7]), 97.2%; in assay [3], 98.8% (inactive). Further, the GFP response relative to DMSO in assay [2] is 102% (inactive); in assay [2] (setting [8]), 101%; in assay [2] (setting [9]), 104%. Besides, the GFP response, % of DMSO in assay [4] is 97.9% (inactive); in assay [5], 98.4% (inactive); in assay [5] (setting [6]), 98.4%; in assay [5] (setting [7]) it was 97.7%.
With `C=CCn1c(=O)c(C(=O)Nc2ccccc2C(=O)OCC)c(O)c2ccccc21`, the GFP response vs DMSO was 100% (inactive) in assay [1], 101% in assay [1] (setting [6]), 101% in assay [1] (setting [7]) and 99.5% (inactive) in assay [3]. The results for the GFP response relative to DMSO in assay [2], in assay [2] (setting [8]) and in assay [2] (setting [9]) were 87.2% (inactive), 86.4% and 89.7%, respectively. Also, the GFP response, % of DMSO in assay [4] is 101% (inactive); in assay [5], 96.4% (inactive); in assay [5] (setting [6]) it was 96.4%; in assay [5] (setting [7]), 95.6%.
As to `CCCCn1c(-c2csc3c2CCCC3)n[nH]c1=S`, the GFP response vs DMSO in assay [1] was 91.5% (inactive); in assay [1] (setting [6]), 88.2%; in assay [1] (setting [7]), 94.1%; in assay [3], 93.3% (inactive). Also, the GFP response relative to DMSO in assay [2] was 122% (inactive); in assay [2] (setting [8]), 117%; in assay [2] (setting [9]) it was 128%. Also, the GFP response, % of DMSO in assay [4] is 95.6% (inactive); in assay [5], 80.6% (inactive); in assay [5] (setting [6]) it was 77.9%; in assay [5] (setting [7]) it was 80.5%.
Turning to `Cc1ccccc1OC1CCN(C(=O)C2CCC(=O)N(C3CCCC3)C2)CC1` (stereo not drawn), the GFP response vs DMSO was 97.6% (inactive) in assay [1], 98.4% in assay [1] (setting [6]), 97.7% in assay [1] (setting [7]) and 105% (inactive) in assay [3]. Moreover, the GFP response relative to DMSO in assay [2] is 101% (inactive); in assay [2] (setting [8]) it was 99.2%; in assay [2] (setting [9]), 99.3%. In addition, the GFP response, % of DMSO in assay [4] is 96.6% (inactive); in assay [5], 95.5% (inactive); in assay [5] (setting [6]) it was 95.4%; in assay [5] (setting [7]) it was 95%.
Take `Cc1nn(Cc2c(Cl)cccc2Cl)c(C)c1NC(=O)c1sc2ccccc2c1Cl`: the GFP response vs DMSO in assay [1] is 94.8% (inactive); in assay [1] (setting [6]) it was 95.7%; in assay [1] (setting [7]) it was 95.8%; in assay [3] it was 99.5% (inactive). Further, the GFP response relative to DMSO in assay [2] was 95.3% (inactive); in assay [2] (setting [8]), 93.6%; in assay [2] (setting [9]) it was 98.5%. Further, the GFP response, % of DMSO in assay [4] was 108% (inactive); in assay [5] it was 104% (inactive); in assay [5] (setting [6]) it was 100%; in assay [5] (setting [7]), 106%.
On to `Oc1c(Br)cc(Br)cc1C=NCc1ccccc1`, for which the GFP response vs DMSO in assay [1] was 101% (inactive); in assay [1] (setting [6]) it was 91.3%; in assay [1] (setting [7]), 101%; in assay [3], 112% (inactive). Also, the GFP response relative to DMSO in assay [2] was 135% (inactive); in assay [2] (setting [8]) it was 105%; in assay [2] (setting [9]), 137%. In addition, the GFP response, % of DMSO in assay [4] was 99.7% (inactive); in assay [5], 104% (inactive); in assay [5] (setting [6]), 108%; in assay [5] (setting [7]), 92.1%.
For the molecule `COc1ccccc1N1C(=O)c2cccc3c(C(=O)O)ccc(c23)C1=O`, the GFP response vs DMSO was 98.8% (inactive) in assay [1], 99.1% in assay [1] (setting [6]), 98.7% in assay [1] (setting [7]) and 105% (inactive) in assay [3]. Moreover, the results for the GFP response relative to DMSO in assay [2], in assay [2] (setting [8]) and in assay [2] (setting [9]) were 101% (inactive), 101% and 98.3%, respectively. For the same molecule, the GFP response, % of DMSO in assay [4] was 97.4% (inactive); in assay [5], 99.7% (inactive); in assay [5] (setting [6]) it was 101%; in assay [5] (setting [7]) it was 98.5%.
Turning to `CN=C(NC)SC1CC(=O)N(c2ccccc2)C1=O` (stereo not drawn), the GFP response vs DMSO is 99.3% (inactive) in assay [1], 97.8% in assay [1] (setting [6]), 102% in assay [1] (setting [7]) and 97.8% (inactive) in assay [3]. For the same molecule, the results for the GFP response relative to DMSO in assay [2], in assay [2] (setting [8]) and in assay [2] (setting [9]) were 99.8% (inactive), 98.7% and 103%, respectively. Moreover, the GFP response, % of DMSO is 93.5% (inactive) in assay [4], 92.6% (inactive) in assay [5], 93.2% in assay [5] (setting [6]) and 91.2% in assay [5] (setting [7]).
Turning to `COc1ccc(OCC(O)CNC(=O)/C=C/c2cccc([N+](=O)[O-])c2)cc1` (stereo not drawn), the GFP response vs DMSO is 100% (inactive) in assay [1], 100% in assay [1] (setting [6]), 100% in assay [1] (setting [7]) and 101% (inactive) in assay [3]. Further, the GFP response relative to DMSO in assay [2] was 104% (inactive); in assay [2] (setting [8]), 102%; in assay [2] (setting [9]), 104%. For the same molecule, the GFP response, % of DMSO in assay [4] is 107% (inactive); in assay [5], 103% (inactive); in assay [5] (setting [6]), 103%; in assay [5] (setting [7]) it was 104%.
Consider `O=C(Nc1nc(-c2ccccc2)cs1)c1cccs1`, for which the GFP response vs DMSO in assay [1] was 99.7% (inactive); in assay [1] (setting [6]), 94.2%; in assay [1] (setting [7]), 101%; in assay [3], 93.5% (inactive). The GFP response relative to DMSO in assay [2] is 101% (inactive); in assay [2] (setting [8]) it was 100%; in assay [2] (setting [9]) it was 106%. Moreover, the GFP response, % of DMSO in assay [4] was 86.9% (inactive); in assay [5] it was 97.8% (inactive); in assay [5] (setting [6]) it was 94.8%; in assay [5] (setting [7]), 98.7%.
